Calls of active or inactive are those of the source. No cut-off for these calls is given here.
Key:
Mus musculus [1] = assay: Increase in glucose uptake in epididymal fat in ob/ob mouse at 40 mg/kg/day, po after 4 weeks by hyperinsulinemic-euglycaemic clamp studies relative to control; type: functional, organism-based
Procedure, shortened: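 Ob/ob mice after 4 weeks of treatment, jugular catheterized 4 days earlier. Clamp with insulin at 12.5 mU kg⁻¹ min⁻¹, variable 25% glucose to hold basal glucose, and ³H-glucose at 0.1 μCi min⁻¹ with 2-¹⁴C-DG. Tissue uptake computed from the fitted plasma 2-¹⁴C-DG curve and tissue 2-¹⁴C-DG-6-phosphate content. n = 7 and 9.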

Mus musculus [2] = assay: Inhibition of aP2 in 5-week old apoE -/- C57BL/6J mouse fed on western diet and 15 mg/kg/day, po drug simultaneously in early intervention study assessed as reduction of atherosclerotic lesion in en face aorta relative to control; type: functional; design: scale not given: the % may be the effect or the level left
Procedure, shortened: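 Male Apoe⁻/⁻ C57BL/6J mice were fed a western diet (21% fat, 0.21% cholesterol) from 4–5 weeks of age. They were gavaged for 6 weeks with 15 mg kg⁻¹ d⁻¹ in vehicle (10% 1-methyl-2-pyrrolidone, 5% cremophor EL with ethanol, in water), starting at 5 weeks (early) or 12 weeks (late). Perfusion-fixed, pinned-out aortas were stained with Sudan IV and lesion area was quantified.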

Mus musculus [3] = assay: Effect on adiponectin level in 5-week old apoE-/- C57BL/6J mouse fed on western diet and 15 mg/kg/day, po drug simultaneously in 5-11 week early intervention study; type: functional
Procedure, shortened: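 Male Apoe−/− mice on western diet (21% fat, 0.21% cholesterol) from 4–5 weeks of age. Oral gavage for 6 weeks from age 5 or 12 weeks; vehicle 10% 1-methyl-2-pyrrolidone, 5% cremophor EL with ethanol in water. Blood taken after 6 h fast before and after treatment. Glucose by meter; insulin by ELISA; lipids and glycerol colorimetric.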

[4] = Reduction of TNF expression mouse aP2-/-R macrophage cells (re-expression of aP2) relative to control; type: functional, cell-based
Procedure, shortened: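 Mouse aP2⁺/⁺ and aP2-reconstituted aP2⁻/⁻ macrophage lines were grown in RPMI with FBS or 5% LPDS, with inhibitor in DMSO or vehicle. Mcp-1, Il1β, Il6 and Tnf mRNA were measured by SYBR Green qRT-PCR (annealing at 58 °C, 50 cycles), normalized to 18s rRNA and then to untreated cells. Mean ± s.e.m.; at least triplicate.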

Mus musculus [5] = assay: Decrease in Fasn expression in liver of ob/ob mouse at 40 mg/kg/day, po; type: functional, organism-based
Procedure, shortened: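 Liver from male ob/ob mice gavaged daily for 6 weeks from 8 weeks of age, n = 6 per group. mRNA measured by SYBR Green real-time PCR: 95 °C 4 min, then 50 cycles of 95 °C 15 s, 58 °C 30 s, 72 °C 30 s. Normalized to 18s rRNA.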

Question: For `CCc1c(-c2ccccc2)c(-c2ccccc2)nn1-c1ccccc1-c1cccc(OCC(=O)O)c1`, which Activity (Mus musculus [1]) is on record?
Answer: Active

Question: What about the Activity (Mus musculus [2]) of the same compound?
Answer: 52.6%

Question: What about the Activity (Mus musculus [3]) of the same compound?
Answer: 8.59 µg/mL

Question: What about the Activity [4] of the same compound?
Answer: Active

Question: What about the Activity (Mus musculus [5]) of the same compound?
Answer: Active
